# In ChEMBL document CHEMBL1128281 (J Med Chem, 1995):
# Legend:
# Mus musculus = species: Mus musculus; test: Ability to inhibit apomorphine-induced climbing behavior in mice.; assay type: functional
# Method in brief: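 Male CD-1 mice (18–30 g) were adapted for 1 h in wire-mesh cages, 8 per dose group. Distilled water or drug was given ip 30 or 60 min before apomorphine 1.5 mg/kg sc.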
# [1] = target: Serotonin 2 (5-HT2) receptor (Rattus norvegicus, UniProt P30994+P08909+P14842); test: Affinity for 5-hydroxytryptamine 2 receptor binding sites by its ability to displace [3H]spiperone from rat frontal cortex.
# Rattus norvegicus = species: Rattus norvegicus; test: Ability to block apomorphine-induced stereotypy in rats.; assay type: functional
# Method in brief: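 Male Wistar rats (150–250 g), 6–10 per dose group, given distilled water or test drug ip; apomorphine 1.5 mg/kg sc 50 min later. Rats were placed singly in cages and scored 10 min afterwards for continuous stereotyped licking or sniffing. Inhibition was the number of animals protected versus controls. ED50 was obtained by probit analysis.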
Compound,ED50 (Mus musculus) [mg/kg],IC50 [1] [nM],ED50 (Rattus norvegicus) [mg/kg]
COc1cc(C(C)=O)ccc1SCCCN1CCC(c2noc3cc(F)ccc23)CC1,2,41,13.6
COc1cc(C(C)=O)ccc1OCCCN1CCC(c2noc3ccccc23)CC1,0.67,3.5,20.8
CC(=O)c1ccc(OCCCN2CCC(c3noc4cc(F)ccc34)CC2)cc1,0.84,5.5,5.7
COc1cc(C(=O)N(C)C)ccc1OCCCN1CCC(c2noc3cc(F)ccc23)CC1,0.72,5.2,26.7
CNc1cc(C(C)=O)ccc1OCCCN1CCC(c2noc3cc(F)ccc23)CC1,0.15,42,47.6
COc1ccc(N)cc1OCCCN1CCC(c2noc3cc(F)ccc23)CC1,0.16,2,13
CCC(=O)c1ccc(OCCCN2CCC(c3noc4cc(F)ccc34)CC2)c(OC)c1,0.77,11,> 20
CC(=O)c1ccc(OCCCN2CCC(c3noc4cc(F)ccc34)CC2)c(O)c1,0.054,2.9,0.7
CCc1ccc(OCCCN2CCC(c3noc4cc(F)ccc34)CC2)c(OC)c1,0.18,16,9.5
CC(=O)c1cccc(OCCCN2CCC(c3noc4cc(F)ccc34)CC2)c1,0.39,63,6.4
CNc1ccccc1OCCCN1CCC(c2noc3cc(F)ccc23)CC1,0.81,17,22.3
Fc1ccc2c(C3CCN(CCCOc4ccccc4)CC3)noc2c1,0.62,33,7.1
COc1cc(C(=O)C(F)(F)F)ccc1OCCCN1CCC(c2noc3cc(F)ccc23)CC1,2.2,38,> 20
COc1cc(C#N)ccc1OCCCN1CCC(c2noc3cc(F)ccc23)CC1,1,45,15.7
COc1cc(C(C)=O)ccc1OCCCCN1CCC(c2noc3cc(F)ccc23)CC1,0.68,8.5,7.5
COc1ccccc1OCCCN1CCC(c2noc3cc(F)ccc23)CC1,0.48,5.2,9.7
COc1cc(/C(C)=N\O)ccc1OCCCN1CCC(c2noc3cc(F)ccc23)CC1,1.1,0.7,> 80
CCCCC(=O)c1ccc(OCCCN2CCC(c3noc4cc(F)ccc34)CC2)c(OC)c1,0.78,89,16.9
Nc1ccccc1OCCCN1CCC(c2noc3cc(F)ccc23)CC1,0.42,–,5.5
COc1cc(OCCCN2CCC(c3noc4cc(F)ccc34)CC2)ccc1C(C)=O,0.28,23,8.2
CC(O)c1ccc(OCCCN2CCC(c3noc4cc(F)ccc34)CC2)c(O)c1 (stereo unspecified),0.058,53,3.6
COc1cc(Br)ccc1OCCCN1CCC(c2noc3cc(F)ccc23)CC1,1.6,49,15.3
COc1cc(/C(C)=N\N)ccc1OCCCN1CCC(c2noc3cc(F)ccc23)CC1,0.64,20,17.4
COc1cc(C(C)=O)ccc1NCCCN1CCC(c2noc3cc(F)ccc23)CC1,0.26,18,9.3

Compound,ED50 (Mus musculus) [mg/kg],IC50 [1] [nM],ED50 (Rattus norvegicus) [mg/kg]
COc1ccc(NC(C)=O)cc1OCCCN1CCC(c2noc3cc(F)ccc23)CC1,0.6,3.8,30.1
COc1cc(C(C)=O)ccc1OCCN1CCC(c2noc3ccccc23)CC1,7.4,26,–
COc1cc2c(cc1OCCCN1CCC(c3noc4cc(F)ccc34)CC1)CCCC2=O,2.3,< 10,25
COc1cc2cc[nH]c2cc1OCCCN1CCC(c2noc3cc(F)ccc23)CC1,2.7,3.2,8.6
COc1cc(C(C)O)ccc1OCCCN1CCC(c2noc3cc(F)ccc23)CC1 (stereo unspecified),0.12,22,22.7
COc1cc(C(N)=O)ccc1OCCCN1CCC(c2noc3cc(F)ccc23)CC1,1.6,0.9,22.7
CCOc1cc(C(C)=O)ccc1OCCCN1CCC(c2noc3cc(F)ccc23)CC1,0.56,3.8,14.5
CC(=O)c1ccc(OCCCN2CCC(c3noc4cc(F)ccc34)CC2)cc1C,1.2,36,52.3
CSc1cc(C(C)=O)ccc1OCCCN1CCC(c2noc3cc(F)ccc23)CC1,20,170,–
CC(=O)Nc1cc(C(C)=O)ccc1OCCCN1CCC(c2noc3cc(F)ccc23)CC1,0.049,20,21.1
CC(=O)c1ccc2c(c1)OCC(CCN1CCC(c3noc4cc(F)ccc34)CC1)O2 (stereo unspecified),13.7,91,> 80
COc1cc(C(C)=O)ccc1OCCCCN1CCC(c2noc3cc(Cl)ccc23)CC1,2.4,143,9.7
C=C(C)c1ccc(OCCCN2CCC(c3noc4cc(F)ccc34)CC2)c(OC)c1,0.55,20,25
COc1cc(C(C)=O)ccc1OCCCN1CCC(c2noc3cc(Cl)ccc23)CC1,3.3,4.9,> 80
CC(=O)c1ccc(OCCCN2CCC(c3noc4cc(F)ccc34)CC2)c(N(C)C)c1,0.15,16,4.3
COc1cc(C(C)=O)ccc1OCCCCN1CCC(c2noc3ccccc23)CC1,1.6,34,17
COc1cc(C(C)=O)ccc1OCCN1CCC(c2noc3cc(F)ccc23)CC1,5.3,67,> 80
COc1cc(C(C)=O)cc(OC)c1OCCCN1CCC(c2noc3cc(F)ccc23)CC1,0.72,< 10,13.6
COc1cc(C(C)=O)ccc1OCCCN1CCC(c2noc3ccc(F)cc23)CC1,5.2,122,> 80
COc1cc(C(=O)c2ccccc2)ccc1OCCCN1CCC(c2noc3cc(F)ccc23)CC1,18.1,241,> 80
COc1cc(C(C)=O)ccc1OCCN1CCC(c2noc3cc(Cl)ccc23)CC1,> 20,45,–
CC(=O)c1ccc(OCCCN2CCC(c3noc4cc(F)ccc34)CC2)c(C)c1,0.25,–,31.4
CC(=O)c1cc(C)ccc1OCCCN1CCC(c2noc3cc(F)ccc23)CC1,5.6,153,25.1
